One data set relates to Wi-38 cells. The data set can be described thus: MTT cytotoxicity on normal human fibroblasts. Type of data set: cell-based. An outline of the steps:
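Normal human lung fibroblasts (Wi-38) were exposed to free s-triazine dendrimers and their conjugates, and viability was read by MTT assay. Safety was expressed as EC100 in μM, the concentration giving 100% growth of normal cells, as mean ± SEM of three measurements. Groups were compared by one-way ANOVA with Tukey's test at p < 0.05.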

Data set [1] has as its system MCF-7 cells. The data set can be described thus: MTT cytotoxicity on breast cancer cells. Type of data set: cell-based, human. An outline of the steps: (§1)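 Test compounds (free s-triazine dendrimers and their quercetin, lactobionic acid and PEG conjugates) were screened by MTT assay against MCF-7 breast and HepG-2 hepatocellular carcinoma cells. IC50 values are reported in μM as mean ± SEM of three measurements. Differences were tested by one-way ANOVA with Tukey's test, with p < 0.05 taken as significant. SI was tabulated against Wi-38 values.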

Data set [2] relates to HepG-2 cells. The data set can be described thus: MTT cytotoxicity on hepatocellular carcinoma cells. It counts as cell-based, human. The method, boiled down: as §1
Data set [3] has as its system MCF-7 cells. The data set can be described thus: Flow cytometric annexin V/PI analysis of apoptosis. Type of data set: cell-based, human. To be noted: MCF-7, 72 h, mean ± SEM. (In general: Flow cytometry measures light scatter and fluorescence of single cells or particles in a stream.)
The test system of data set [4] is HepG-2 cells. The data set can be described thus: Flow cytometric annexin V/PI analysis of apoptosis. Type of data set: cell-based, human. Conditions: HepG-2, 72 h, mean ± SEM.
Data set [5] has as its system VEGF. In words: VEGF gene expression by quantitative real-time PCR. It counts as cell-based, human. Conditions: MCF-7, compared to untreated cells, mean ± SEM. Background: Real-time PCR tracks product formation cycle by cycle.
Data set [6] concerns VEGF. The data set can be described thus: VEGF gene expression by quantitative real-time PCR. Conditions: HepG-2, compared to untreated cells, mean ± SEM. Type of data set: cell-based, human.
In the next data set the target is MMP-2 (Homo sapiens, UniProt P08253). In words: In vitro MMP-2 inhibition, colorimetric kit. Type of data set: biochemical. Conditions: read-out: MMP-2 IC50.
In another data set the target is MMP-9 (Homo sapiens, UniProt P14780). In words: In vitro MMP-9 inhibition, colorimetric kit. Type of data set: biochemical.
Where [7] appears, read: selectivity index versus normal Wi-38 cells.

By IC50 is commonly meant the concentration that gives 50% inhibition.

Each structure is given as a SMILES string.

Chain of MMP-9 (P14780 94-707): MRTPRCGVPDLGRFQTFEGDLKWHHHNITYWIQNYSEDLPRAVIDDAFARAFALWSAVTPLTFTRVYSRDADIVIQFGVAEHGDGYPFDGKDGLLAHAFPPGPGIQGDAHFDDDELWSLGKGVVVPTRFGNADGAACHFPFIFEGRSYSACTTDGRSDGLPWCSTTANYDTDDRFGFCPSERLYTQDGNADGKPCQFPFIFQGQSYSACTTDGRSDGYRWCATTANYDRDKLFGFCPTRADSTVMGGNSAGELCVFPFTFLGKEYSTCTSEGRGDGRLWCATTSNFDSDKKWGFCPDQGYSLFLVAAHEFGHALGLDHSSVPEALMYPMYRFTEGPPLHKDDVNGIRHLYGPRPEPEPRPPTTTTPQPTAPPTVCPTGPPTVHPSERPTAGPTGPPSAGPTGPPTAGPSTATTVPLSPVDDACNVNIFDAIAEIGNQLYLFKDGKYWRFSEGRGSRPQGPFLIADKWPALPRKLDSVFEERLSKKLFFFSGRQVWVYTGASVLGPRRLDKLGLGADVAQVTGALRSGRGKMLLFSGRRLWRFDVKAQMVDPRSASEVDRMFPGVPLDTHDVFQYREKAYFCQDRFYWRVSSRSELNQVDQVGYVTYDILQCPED
Chain of MMP-2 (P08253 110-446 limits assumed): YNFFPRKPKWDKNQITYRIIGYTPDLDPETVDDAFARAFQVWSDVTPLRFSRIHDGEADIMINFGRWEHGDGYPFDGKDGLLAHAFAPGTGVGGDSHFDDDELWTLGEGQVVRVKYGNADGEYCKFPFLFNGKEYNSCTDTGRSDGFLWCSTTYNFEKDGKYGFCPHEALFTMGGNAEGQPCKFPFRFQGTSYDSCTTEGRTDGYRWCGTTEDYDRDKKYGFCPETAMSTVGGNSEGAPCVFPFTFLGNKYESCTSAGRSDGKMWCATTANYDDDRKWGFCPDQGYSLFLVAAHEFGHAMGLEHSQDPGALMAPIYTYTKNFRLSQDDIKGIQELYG

On to `O=c1c(O)c(-c2ccc(O)c(O)c2)oc2cc(O)cc(O)c12` [Qur, quercetin], for which the IC50 with Wi-38 cells (Homo sapiens, WI-38, read-out: Wi-38 IC50) was 294 ± 12.6 µM; in the data set on MCF-7 cells [1] (Homo sapiens, MCF7, 72 h, read-out: MCF-7 IC50), 35.3 ± 0.475 µM; in the data set with HepG-2 cells [2] (Homo sapiens, HepG2, 72 h, read-out: HepG-2 IC50), 34.32 ± 0.128 µM. The same molecule gave an EC100 in the data set with Wi-38 cells (effective safe concentration at 100% cell viability, Wi-38, 72 h, mean ± SEM) of 70.57 ± 0.950 µM. Also, the “MCF-7 SI” value in the data set on MCF-7 cells [1] (setting [7]) worked out at 8.339. For the same molecule, the “selectivity index (SI)” value in the data set on MCF-7 cells [1] (stated for MCF-7 and HepG-2 together, versus Wi-38) is approximately 8.5. The “HepG-2 SI” value in the data set with HepG-2 cells [2] (setting [7]) is given as 8.573. Moreover, the “Total % of the apoptotic population” value was found to be 47.00 ± 1.83 % in the data set with MCF-7 cells [3] and 24.20 ± 0.895 % in the data set with HepG-2 cells [4]. Further, the “VEGF relative fold change” value came out at 0.683 ± 0.029 in the data set on VEGF [5] and 0.708 ± 0.012 in the data set on VEGF [6].

As to `COc1ccc(S(=O)(=O)N(CC(=O)NO)CC(C)C)cc1` [NNGH, N-isobutyl-N-(4-methoxyphenylsulfonyl)glycyl hydroxamic acid], the figures for the concentration for half-maximal inhibition (IC50) on MMP-2 and on MMP-9 (read-out: MMP-9 IC50) were 0.299 µM and 0.277 µM, respectively. In addition, the MMP-2/MMP-9 selectivity on MMP-9 (SI = IC50 (MMP-2)/IC50 (MMP-9), text: folds) was determined as 1.08.

For the origin of these results see PMC11967334 (RSC Advances, 2025).
